Experimental data taken from ChEMBL document CHEMBL1122281, “Synthesis and antifilarial activity of N-[4-[[4-alkoxy-3-[(dialkylamino)methyl]phenyl]amino]- 2-pyrimidinyl]-N'-phenylguanidines” (J Med Chem, 1983).

Assays:
Litomosoides carinii [1] = assay: Antifilarial activity against Litomosoides carinii infections in the Jird at dose 50 mg/kg administered orally; type: functional; conditions: route oral
Outline: (§1)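 L. carinii-infected jirds were dosed. Survivors were killed 55–70 days after the first dose, and the pleural and peritoneal cavities were searched for adult worms. Live worms at autopsy were scored as a percentage relative to sham-dosed controls. Adult worm reduction above 60% was the activity criterion.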

Litomosoides carinii [2] = assay: Antifilarial activity against Litomosoides carinii infections in the Jird at dose 12 mg/kg administered orally; type: functional; conditions: route oral; outline: as §1
Litomosoides carinii [3] = assay: Antifilarial activity against Litomosoides carinii infections in the Jird at dose 100 mg/kg administered orally; type: functional; conditions: route oral; outline: as §1
Litomosoides carinii [4] = assay: Antifilarial activity against Litomosoides carinii infections in the Jird at dose 25 mg/kg administered orally; type: functional; conditions: route oral; outline: as §1
Litomosoides carinii [5] = assay: Antifilarial activity against Litomosoides carinii infections in the Jird at dose 3 mg/kg administered orally; type: functional; conditions: route oral; outline: as §1
Litomosoides carinii [6] = assay: Antifilarial activity against Litomosoides carinii infections in the Jird at dose 0.5 mg/kg administered orally; type: functional; conditions: route oral; outline: as §1
Litomosoides carinii [7] = assay: Antifilarial activity against Litomosoides carinii infections in the Jird at dose 100 mg/kg administered subcutaneously; type: functional; conditions: route subcutaneous; outline: as §1
[8] = Antifilarial activity against Litomosoides carinii infections in the Jird at dose 100 mg/kg administered subcutaneously; two or more animals died prematurely considered to be drug toxicity.; type: organism-based, Meriones unguiculatus; set-up: dose 100 mg/kg, route subcutaneous; conditions: gerbil, in vivo, sc
Outline: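 Jirds infected with Litomosoides carinii. Surviving animals killed 55–70 days after first drug dose; pleural and peritoneal cavities searched for adult worms. Live worm count at autopsy scored as percentage relative to sham-dosed controls. Activity criterion: adult worm reduction exceeding 60%.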

Litomosoides carinii [9] = assay: Antifilarial activity against Litomosoides carinii infections in the Jird at dose 25 mg/kg administered subcutaneously; type: functional; conditions: route subcutaneous; outline: as §1

| SMILES | Reduction of live worms (Litomosoides carinii [3]) | Reduction of live worms (Litomosoides carinii [4]) | Reduction of live worms (Litomosoides carinii [5]) | Reduction of live worms (Litomosoides carinii [7]) | also measured |
| --- | --- | --- | --- | --- | --- |
| CCN(CC)Cc1cc(Nc2cc(C(F)(F)F)nc(/N=C(\N)Nc3ccccc3)n2)ccc1OC |  |  |  |  | Reduction of live worms (Litomosoides carinii [1]): 100%; Reduction of live worms (Litomosoides carinii [2]): 38% |
| CCOc1ccc(Nc2cc(C(F)(F)F)nc(/N=C(\N)Nc3ccc(Cl)c(Cl)c3)n2)cc1CN(CC)CC | 100% | 100% | 21% |  |  |
| CN(C)Cc1cc(Nc2cc(C(F)(F)F)nc(/N=C(\N)Nc3ccc(Cl)c(Cl)c3)n2)ccc1O | 100% | 100% | 90% |  | Reduction of live worms (Litomosoides carinii [6]): 100% |
| CN1CCN(Cc2cc(Nc3cc(C(F)(F)F)nc(/N=C(\N)Nc4ccc(C(=O)c5ccccc5)cc4)n3)ccc2O)CC1 |  |  |  | 8% |  |
| CCN(CC)Cc1cc(Nc2nc(/N=C(\N)Nc3ccc(Cl)c(Cl)c3)nc3c2CCCC3)ccc1O |  |  |  | 0% |  |
| CCN(CC)Cc1cc(Nc2cc(C(F)(F)F)nc(/N=C(\N)Nc3ccc(C(F)(F)F)cc3)n2)ccc1OC | 100% | 100% | 73% | 100% |  |
| CCN(CC)Cc1cc(Nc2cc(C(F)(F)F)nc(/N=C(\N)Nc3ccc(Cl)c(Cl)c3)n2)ccc1OC(C)C | 100% | 100% | 11% | 100% |  |
| CCN(CC)Cc1cc(Nc2cc(C(F)(F)F)nc(/N=C(\N)Nc3ccc(C(=O)c4ccccc4)cc3)n2)ccc1OCc1ccccc1 | 27% |  |  | 0% |  |
| N/C(=N\c1ccc(Cl)c(Cl)c1)Nc1nc(Nc2ccc(O)c(CNCC3CCCCC3)c2)cc(C(F)(F)F)n1 |  |  |  | 4% |  |
| CN(C)Cc1cc(Nc2cc(C(F)(F)F)nc(/N=C(\N)Nc3ccc(C(=O)c4ccccc4)cc3)n2)ccc1O |  | 32% | -22% | 100% |  |
| CCN(CC)Cc1cc(Nc2cc(C(F)(F)F)nc(/N=C(\N)Nc3ccc(C(=O)c4ccccc4)cc3)n2)ccc1O | 6% |  |  | 6% |  |
| CN1CCN(Cc2cc(Nc3cc(C(F)(F)F)nc(/N=C(\N)Nc4ccccc4)n3)ccc2O)CC1 | 91% |  |  |  | Reduction of live worms (Litomosoides carinii [1]): 78%; Reduction of live worms (Litomosoides carinii [2]): 0% |
| CCN(CC)Cc1cc(Nc2cc(C(F)(F)F)nc(/N=C(\N)Nc3ccc(Oc4ccccc4)cc3)n2)ccc1OCc1ccccc1 | 22% |  |  | 0% |  |
| CN1CCN(Cc2cc(Nc3cc(C(F)(F)F)nc(/N=C(\N)Nc4ccc(Oc5ccccc5)cc4)n3)ccc2O)CC1 |  |  |  | 8% |  |
| COc1ccc(Nc2cc(C(F)(F)F)nc(/N=C(\N)Nc3ccc(Cl)cc3)n2)cc1CN1CCCC1 |  |  | 99% |  | Reduction of live worms (Litomosoides carinii [1]): 100%; Reduction of live worms (Litomosoides carinii [2]): 100%; Reduction of live worms (Litomosoides carinii [6]): 100% |
| CCNCc1cc(Nc2cc(C(F)(F)F)nc(/N=C(\N)Nc3ccc(Oc4ccccc4)cc3)n2)ccc1OC |  |  |  | 0% |  |
| CCN(CC)Cc1cc(Nc2cc(C(F)(F)F)nc(/N=C(\N)Nc3ccccc3)n2)ccc1O |  |  |  |  | Reduction of live worms (Litomosoides carinii [1]): 100%; Reduction of live worms (Litomosoides carinii [2]): 47% |
| CCN(CC)Cc1cccc(Nc2cc(C(F)(F)F)nc(/N=C(\N)Nc3ccc(Cl)c(Cl)c3)n2)c1 | 100% | 100% | 83% |  |  |
| CN(C)Cc1cc(Nc2cc(C(F)(F)F)nc(/N=C(\N)Nc3ccc(C(F)(F)F)cc3)n2)ccc1O |  | 100% | 54% |  | Animals dead [8]: > 2 |
| CCOc1ccc(Nc2cc(-c3ccccc3)nc(/N=C(\N)Nc3ccc(Cl)c(Cl)c3)n2)cc1CN(CC)CC |  | 78% | 15% |  | Animals dead [8]: > 2 |
| CCNCc1cc(Nc2cc(C(F)(F)F)nc(/N=C(\N)Nc3ccc(Cl)c(Cl)c3)n2)ccc1O |  | 100% | 97% | 100% | Reduction of live worms (Litomosoides carinii [9]): 100%; Reduction of live worms (Litomosoides carinii [6]): 97% |
| CCN(CC)Cc1cc(Nc2cc(C(F)(F)F)nc(/N=C(\N)Nc3ccc(Oc4ccccc4)cc3)n2)ccc1O | 9% |  |  | 3% |  |
| CN(C)Cc1cc(Nc2cc(C(F)(F)F)nc(/N=C(\N)Nc3ccc(Oc4ccccc4)cc3)n2)ccc1O |  |  |  | 12% |  |
| CCNCc1cc(Nc2cc(-c3ccccc3)nc(/N=C(\N)Nc3ccc(Cl)c(Cl)c3)n2)ccc1OC |  |  |  | 0% |  |
